Experimental data from ChEMBL document CHEMBL1128382, “N4-unsubstituted N1-arylpiperazines as high-affinity 5-HT1A receptor ligands” (J Med Chem, 1995).

Molecular target: T1, 5-hydroxytryptamine receptor 1A (Rattus norvegicus, UniProt P19327)
T1 sequence (P19327 whole entry): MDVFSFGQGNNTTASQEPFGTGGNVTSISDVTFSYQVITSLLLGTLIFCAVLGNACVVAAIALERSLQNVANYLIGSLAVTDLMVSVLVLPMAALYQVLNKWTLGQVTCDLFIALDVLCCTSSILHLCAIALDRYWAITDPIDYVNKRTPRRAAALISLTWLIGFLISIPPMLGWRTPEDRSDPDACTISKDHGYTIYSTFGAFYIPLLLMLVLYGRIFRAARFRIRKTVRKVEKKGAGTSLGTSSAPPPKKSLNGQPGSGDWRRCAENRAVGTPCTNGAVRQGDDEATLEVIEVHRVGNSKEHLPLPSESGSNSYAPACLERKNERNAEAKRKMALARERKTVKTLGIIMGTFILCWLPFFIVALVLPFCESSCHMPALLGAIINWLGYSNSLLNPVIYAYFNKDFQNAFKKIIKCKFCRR
Assay: Displacement of [3H]2-(di-N-propylamino)-8-hydroxytetralin from central 5-hydroxytryptamine 1A receptor recognition sites in rat frontal cortex homogenates.
Type: tissue-based
How it was run: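 Competition binding against tritiated 8-OH-DPAT in rat frontal cortex homogenate. Ki values come from n separate determinations, each testing four to six ligand concentrations in triplicate.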

Compound | Ki [nM]
Brc1coc2c(N3CCNCC3)cccc12 | 130
Clc1ccc2c(c1N1CCNCC1)OCCO2 | 200
Cc1cc(N2CCNCC2)c2occc2c1 | 120
c1cc(N2CCNCC2)c2sccc2c1 | 9.9
COc1cc(N2CCNCC2)c2occc2c1 | 28
Cc1ccc(N2CCNCC2)c2occc12 | 220
O=[N+]([O-])c1ccc2ccoc2c1N1CCNCC1 | 140
c1ccc2c(N3CCNCC3)cccc2c1 | 18
COc1ccc2c(c1N1CCNCC1)OCCO2 | > 10000
COc1ccc(N2CCNCC2)c2occc12 | 430
c1cc(N2CCNCC2)c2[nH]ccc2c1 | 200
Cc1coc2c(N3CCNCC3)cccc12 | 73
C1=COc2c(cccc2N2CCNCC2)O1 | 12
Brc1ccc(N2CCNCC2)c2occc12 | 300
COc1cccc(N2CCNCC2)c1 | 320
CC1=COc2c(cccc2N2CCNCC2)O1 | 5.2
c1cc2c(c(N3CCNCC3)c1)CCCC2 | 84
COc1ccc(N2CCNCC2)cc1 | 20000
N#Cc1ccc2ccoc2c1N1CCNCC1 | 220
Fc1ccc(N2CCNCC2)c2occc12 | 18
c1ccc(N2CCNCC2)cc1 [PHENYLPIPERAZINE] | 500
Brc1cc(N2CCNCC2)c2occc2c1 | 35
Fc1cc(N2CCNCC2)c2occc2c1 | 105
Fc1ccc2ccoc2c1N1CCNCC1 | 5.8
COc1cccc(N2CCNCC2)c1OC | 1000
Cc1cc2cccc(N3CCNCC3)c2o1 | 13
